Assay results published in the array DNA melting data of Ke et al. (doi:10.1101/2024.01.08.574731).

Legend:
[1] = folding enthalpy; higher = less favourable; fluorescence melt of hairpins on a sequencing array, two-state fit; conditions: sodium 0.088 M
How it was run: (§1)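 Melting temperature and folding enthalpy were obtained by bootstrapped two-state fitting. Fits used Cy3 fluorescence of library hairpins with annealed Cy3 and quencher oligos on a sequenced MiSeq flow cell, imaged in 50 mM Na-HEPES pH 8.0, 25 mM NaCl in 2.5 °C steps up to 60 °C and normalised to pre-quench Cy3 and control constructs. Four replicates were combined by inverse-variance weighting, and fitted temperatures were raised by 9.35 °C to match UV melts.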

[2] = melting temperature; fluorescence melt of hairpins on a sequencing array, two-state fit, raised by 9.35 °C to match UV melts; conditions: sodium 0.088 M
How it was run: as §1

Sequence | folding enthalpy [1] | Tm [2]
GATCTTTCCAAGATC ((((((...)))))) | -37.1 kcal/mol | 47.7 °C
GCGGTGCGAAAGCATTGC ((..(((....)))..)) | -22.4 kcal/mol | 59.2 °C
GAAACTGGAAACAGTCTC ((.((((....)))).)) | -15.5 kcal/mol | 28 °C
GAATTGGGAAACTGATTC ((((..(....)..)))) | -13.2 kcal/mol | 25.6 °C
GTGGACGGAAACGTCTGC (..((((....))))..) | -15.8 kcal/mol | 49.2 °C
GCTGGTGGAAACACCGGC ((.((((....)))).)) | -36.1 kcal/mol | 62.6 °C
GACCCCGGAAACGGGACC (..((((....))))..) | -8.3 kcal/mol | 28.1 °C
GCGTTTTGACGC ((((....)))) | -25.2 kcal/mol | 55.2 °C
GTCGACGAAAGTCCCGAC ((((((....)))..))) | -16.1 kcal/mol | 34 °C
GTTGGTCGAAAGACAAC (((.(((....)))))) | -20.4 kcal/mol | 45.7 °C
GGAATAGAAATATTCC ((((((....)))))) | -29.3 kcal/mol | 41.7 °C
GATCATCTGATGATC ((((((...)))))) | -37.5 kcal/mol | 46.3 °C
GCGAACGGAAACATTCGC (((((.(....).))))) | -32.7 kcal/mol | 48.2 °C
GCAGGCGAAAGCCGTGC ((((((....))).))) | -17.1 kcal/mol | 62.8 °C
GTGGAAGGAAACTTTCGC (.(.(((....))).).) | -20 kcal/mol | 30 °C
GGAGGCGAAAGCCGTCC ((((((....))).))) | -9.55 kcal/mol | 52.9 °C
GCTATGCGAAAGCAATGC ((..(((....)))..)) | -16.5 kcal/mol | 47.7 °C
GGAATAGGAAACTATCCC ((.((((....)))).)) | -10.9 kcal/mol | 28 °C
GATCATCCATATGATC ((((((....)))))) | -34.9 kcal/mol | 47 °C
GTTCAACCGAAAGGTAAC (((..(((....)))))) | -11.7 kcal/mol | 26.7 °C
GCCTTCGAAAGAAAGGGC ((((((....)))..))) | -29.4 kcal/mol | 43.1 °C
GCGTCGCGAAAGCCATGC ((.(.((....)).).)) | -16.2 kcal/mol | 41.5 °C
GTACCGCGAAAGCGCTAC (((.(((....))).))) | -12.2 kcal/mol | 35.9 °C
GCTACGCGAAAGCGACGC ((..(((....)))..)) | -15.1 kcal/mol | 40.2 °C

Sequence | folding enthalpy [1] | Tm [2]
CGCAACCGGAAACGGGCG (((..(((....)))))) | -20.8 kcal/mol | 50.1 °C
GCCGTGCGAAAGCCAGGC (((..((....))..))) | -23.9 kcal/mol | 62.8 °C
GGGGTTACGAAAGTACCC (((..(((....)))))) | -22.8 kcal/mol | 51.4 °C
GCGTGCGGACGC ((((....)))) | -15.6 kcal/mol | 54.7 °C
GTGGTGGAAACACCAC ((((((....)))))) | -34.7 kcal/mol | 66.6 °C
GCTCACCGAAAGGTAGC (((.(((....)))))) | -22.4 kcal/mol | 50.2 °C
GTAGGCGAAAGCCGGTAC ((((((....)))..))) | -10.7 kcal/mol | 42.2 °C
GTCGCACGAAAGTGTGAC (((.(((....))).))) | -42.4 kcal/mol | 67.4 °C
GATCGCCCACGCGATC ((((((....)))))) | -35 kcal/mol | 68.1 °C
CGTTCGGAAACGACCACG ((((((....)))..))) | -8.89 kcal/mol | 27.3 °C
GATCAAATTTTTGATC ((((((....)))))) | -39 kcal/mol | 47.7 °C
GATCAATGCTTGATC ((((((...)))))) | -28.5 kcal/mol | 43.2 °C
GCCCAGCGAAAGCTGGC (((.(((....)))))) | -9.03 kcal/mol | 61 °C
GAGCATCCGAAAGGACTC (((..(((....)))))) | -10.8 kcal/mol | 27.5 °C
GCGACAGTTCGC ((((....)))) | -17.4 kcal/mol | 47.7 °C
GATGAGGAAACTCATC ((((((....)))))) | -35 kcal/mol | 52.8 °C
GATTGTGGAAACATAATC ((((.((....)).)))) | -27.3 kcal/mol | 36.1 °C
GGAAGCGAAAGCTACTCC ((((((....)))..))) | -13.3 kcal/mol | 30.8 °C
GATCTCAAAGGAGATC ((((((....)))))) | -33.4 kcal/mol | 48.2 °C
GCTGAACGAAAGTTGAGC (((.(((....))).))) | -31.4 kcal/mol | 48.7 °C
GTGGTACCGAAAGGTCAC (((..(((....)))))) | -18.4 kcal/mol | 38.4 °C
GCGTTTGGAAACAAGTGC ((..(((....)))..)) | -15.8 kcal/mol | 31.4 °C
GATCATATCTATGATC ((((((....)))))) | -41.6 kcal/mol | 48.5 °C
GTACTCGAAAGAGGCTAC ((((((....)))..))) | -14.3 kcal/mol | 37.4 °C

Sequence | folding enthalpy [1] | Tm [2]
GCATCGCGAAAGCTGTGC (((..((....))..))) | -21.1 kcal/mol | 45.8 °C
GAAGTGCGAAAGCAGTTC (((.(((....))).))) | -33.5 kcal/mol | 57.5 °C
GCGTACCTACGC ((((....)))) | -29.7 kcal/mol | 52.8 °C
GCGCAGCGAAAGCTATGC ((..(((....)))..)) | -7.11 kcal/mol | 39.3 °C
GTCGATGGAAACATCGAC (((((((....))))))) | -44.8 kcal/mol | 67.3 °C
GAAGACCGAAAGGTTTTC (((.(((....))).))) | -27.4 kcal/mol | 47.9 °C
GTCTATGGAAACATAGGC (.(((((....))))).) | -30.7 kcal/mol | 44 °C
GCGGTCGAAAGACCACGC ((((((....)))..))) | -17 kcal/mol | 57 °C
GATTCCGAAAGGAAATC ((((((....))).))) | -21.4 kcal/mol | 41.5 °C
CGGCCGGAAACGGCCCCG ((((((....)))..))) | -6 kcal/mol | 35.4 °C
GGGATTGGAAACAATCTC (.(((((....))))).) | -28.3 kcal/mol | 45.3 °C
GATGTGGGAAACCATATC (((.(((....))).))) | -41.5 kcal/mol | 43.2 °C
GTCTAGCGAAAGCTGAC (((.(((....)))))) | -21.1 kcal/mol | 50.5 °C
GATCCTACCAGGATC ((((((...)))))) | -39.6 kcal/mol | 54.9 °C
GCTACGCGAAAGCCTAGC ((((.((....)).)))) | -23.3 kcal/mol | 45.6 °C
GATCGGGGTTCCGATC ((((((....)))))) | -36.9 kcal/mol | 59 °C
GATCAGTTAACTGATC ((((((....)))))) | -40.5 kcal/mol | 54.4 °C
GCGACGCGAAAGCGCTGC ((..(((....)))..)) | -17.5 kcal/mol | 57.1 °C
GATCTCTTTTGAGATC ((((((....)))))) | -39.2 kcal/mol | 55 °C
GCGTACCGAAAGGTTCGC (((.(((....))).))) | -50.5 kcal/mol | 63 °C
GAACCGCGAAAGCGCTTC (((.(((....))).))) | -10.6 kcal/mol | 35.1 °C
GTTGGTGGAAACGCTAAC (((.(.(....).).))) | -14 kcal/mol | 30.7 °C
GCTATGTCGAAAGACAGC (((..(((....)))))) | -14 kcal/mol | 41.5 °C
GAGTATGGAAACACACTC ((((.((....)).)))) | -24.9 kcal/mol | 31.7 °C

Sequence | folding enthalpy [1] | Tm [2]
GCCGTTGGAAACGATGGC (((.(.(....).).))) | -23.1 kcal/mol | 42.9 °C
GCGTCCGTACGC ((((....)))) | -26.8 kcal/mol | 52.3 °C
GCGCACGAAAGTGGACGC ((((((....)))..))) | -32.7 kcal/mol | 55.4 °C
GATCCAATAATGGATC ((((((....)))))) | -31.1 kcal/mol | 47.5 °C
GATCGGATCGCCGATC ((((((....)))))) | -32.2 kcal/mol | 55.8 °C
GCGTCGGGACGC ((((....)))) | -20.2 kcal/mol | 66 °C
GTCTGGAAACAGAC (((((....))))) | -27.8 kcal/mol | 52.4 °C
GGTCTCGAAAGAGCTACC ((((((....)))..))) | -13.9 kcal/mol | 36 °C
GTAGGCGGAAACGTCTGC (.((.((....)).)).) | -23 kcal/mol | 41.6 °C
GCAAACGAAAGTTTCTGC ((((((....)))..))) | -14.9 kcal/mol | 33.8 °C
ATTCGGAAACGAAT (((((....))))) | -18.4 kcal/mol | 44.8 °C
GCGGGTGGAAACGCTCGC (((.(.(....).).))) | -24.6 kcal/mol | 52.1 °C
GGATTTTCGAAAGAATCC (((..(((....)))))) | -17.7 kcal/mol | 31.4 °C
GCAGACGAAAGTCAGTGC ((((((....)))..))) | -19 kcal/mol | 46.4 °C
GGGAGCGAAAGCTTTCCC ((((((....)))..))) | -16.3 kcal/mol | 40.4 °C
GTCGATGAAAATCGAC ((((((....)))))) | -39.4 kcal/mol | 61.3 °C
GGGCGCGAAAGCGTACCC ((((((....)))..))) | -13.1 kcal/mol | 56.3 °C
GCTTTGCGAAAGCAGCGC ((..(((....)))..)) | -16.7 kcal/mol | 48.6 °C
GATCCACAATGGATC ((((((...)))))) | -30.7 kcal/mol | 48.3 °C
GTGTCTCGAAAGAGGCAC (((.(((....))).))) | -38.5 kcal/mol | 61.3 °C
GCAATACGAAAGTACTGC (((.(((....))).))) | -31.3 kcal/mol | 43.9 °C
